Measurements as given in ChEMBL document CHEMBL1145212, “Fluorinated diaryl sulfides as serotonin transporter ligands: synthesis, structure-activity relationship study, and in vivo evaluation of fluorine-18-labeled compounds as PET imaging agents” (J Med Chem, 2005).

Assays:
Conditions in all cases: tested as the 18F-labelled form
[1] = biological target: Sodium-dependent serotonin transporter (Rattus norvegicus) (UniProt P31652); assay: Specific binding of [18F]-AFA in rat striatum after nisoxetine treatment; n=3; assay type: functional, tissue-based
Method in brief: (§1)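 Rats, three per group, were pretreated iv with blocker at 2 mg/kg in saline, or with saline as control, 10–15 min before tail-vein F-18 radioligand (about 20 µCi). Killed at 60 min and regional %ID/g determined. Specific binding = (region activity − cerebellum activity)/cerebellum activity; mean ± SD.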

[2] = organism: Rattus norvegicus; assay: Regional uptake of [18F]-AFA in blood of rat pretreated with compound GBR-12935; n=3; assay type: functional, organism-based
Method in brief: (§2)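 Male Sprague-Dawley rats, three per group, received blocker (2 mg/kg iv in saline) or saline only (controls) 10–15 min before about 20 µCi of tail-vein F-18 radioligand. Killed 60 min after tracer. Blood and brain regions weighed and gamma-counted. %ID/g was decay- and tail-corrected; mean ± SD.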

[3] = organism: Rattus norvegicus; assay: Regional uptake of [18F]AFA in hippocampus of rat pretreated with compound GBR-12935; n=3; assay type: functional, organism-based; method in brief: as §2
[4] = organism: Rattus norvegicus; assay: Regional uptake of [18F]-AFA in hypothalamus of rat pretreated with compound nisoxetine; n=3; assay type: functional, organism-based; method in brief: as §2
[5] = biological target: Sodium-dependent serotonin transporter (Rattus norvegicus) (UniProt P31652); assay: Specific binding of [18F]AFA in rat hypothalamus after nisoxetine treatment; n=3; assay type: functional, tissue-based; method in brief: as §1
[6] = organism: Rattus norvegicus; assay: Regional uptake of [18F]AFA in thalamus of rat pretreated with compound nisoxetine; n=3; assay type: functional, organism-based; method in brief: as §2
[7] = organism: Rattus norvegicus; assay: Regional uptake of [18F]AFA in frontal cortex of rat pretreated with compound nisoxetine; n=3; assay type: functional, organism-based; method in brief: as §2
[8] = organism: Rattus norvegicus; assay: Regional uptake of [18F]-AFA in striatum of rat pretreated with compound GBR-12935; n=3; assay type: functional, organism-based; method in brief: as §2
[9] = organism: Rattus norvegicus; assay: Regional uptake of [18F]AFA in thalamus of rat pretreated with compound GBR-12935; n=3; assay type: functional, organism-based; method in brief: as §2
[10] = organism: Rattus norvegicus; assay: Regional uptake of [18F]AFA in hypothalamus of rat pretreated with compound GBR-12935; n=3; assay type: functional, organism-based; method in brief: as §2
[11] = organism: Rattus norvegicus; assay: Regional uptake of [18F]AFA in blood of rat pretreated with compound nisoxetine; n=3; assay type: functional, organism-based; method in brief: as §2
[12] = biological target: Sodium-dependent serotonin transporter (Rattus norvegicus) (UniProt P31652); assay: Specific binding of [18F]AFA in rat thalamus after GBR-12935 treatment; n=3; assay type: functional, tissue-based; method in brief: as §1
[13] = biological target: Sodium-dependent serotonin transporter (Rattus norvegicus) (UniProt P31652); assay: Specific binding of [18F]AFA in rat hypothalamus after GBR-12935 treatment; n=3; assay type: functional, tissue-based; method in brief: as §1
[14] = organism: Rattus norvegicus; assay: Regional uptake of [18F]AFA in cerebellum of rat pretreated with compound GBR-12935; n=3; assay type: functional, organism-based; method in brief: as §2
[15] = organism: Rattus norvegicus; assay: Regional uptake of [18F]AFA in cerebellum of rat pretreated with compound citalopram; n=3; assay type: functional, organism-based; method in brief: as §2
[16] = organism: Rattus norvegicus; assay: Regional uptake of [18F]AFA in striatum of rat pretreated with compound nisoxetine; n=3; assay type: functional, organism-based; method in brief: as §2
[17] = organism: Rattus norvegicus; assay: Regional uptake of [18F]-AFM in thalamus of rat pretreated with compound 7d; n=3
[18] = organism: Rattus norvegicus; assay: Regional uptake of [18F]AFA in frontal cortex of rat pretreated with compound GBR-12935; n=3; assay type: functional, organism-based; method in brief: as §2
[19] = organism: Rattus norvegicus; assay: Regional uptake of [18F]AFA in hypothalamus of rat pretreated with compound citalopram; n=3; assay type: functional, organism-based; method in brief: as §2
[20] = organism: Rattus norvegicus; assay: Regional uptake of [18F]AFA in hypothalamus of rat pretreated with compound 7d; n=3; assay type: functional, organism-based
[21] = organism: Rattus norvegicus; assay: Regional uptake of [18F]AFA in hippocampus of rat pretreated with compound 7d; n=3; assay type: functional, organism-based
[22] = biological target: Sodium-dependent serotonin transporter (Rattus norvegicus) (UniProt P31652); assay: Specific binding of [18F]AFA in rat thalamus after nisoxetine treatment; n=3; assay type: functional, tissue-based; method in brief: as §1
[23] = biological target: Sodium-dependent serotonin transporter (Rattus norvegicus) (UniProt P31652); assay: Specific binding of [18F]AFA in rat frontal cortex after nisoxetine treatment; n=3; assay type: functional, tissue-based; method in brief: as §1
[24] = biological target: Sodium-dependent serotonin transporter (Rattus norvegicus) (UniProt P31652); assay: Specific binding of [18F]AFA in rat hippocampus after citalopram treatment; n=3; assay type: functional, tissue-based; method in brief: as §1

Sodium-dependent serotonin transporter (Rattus norvegicus), sequence (P31652 whole entry): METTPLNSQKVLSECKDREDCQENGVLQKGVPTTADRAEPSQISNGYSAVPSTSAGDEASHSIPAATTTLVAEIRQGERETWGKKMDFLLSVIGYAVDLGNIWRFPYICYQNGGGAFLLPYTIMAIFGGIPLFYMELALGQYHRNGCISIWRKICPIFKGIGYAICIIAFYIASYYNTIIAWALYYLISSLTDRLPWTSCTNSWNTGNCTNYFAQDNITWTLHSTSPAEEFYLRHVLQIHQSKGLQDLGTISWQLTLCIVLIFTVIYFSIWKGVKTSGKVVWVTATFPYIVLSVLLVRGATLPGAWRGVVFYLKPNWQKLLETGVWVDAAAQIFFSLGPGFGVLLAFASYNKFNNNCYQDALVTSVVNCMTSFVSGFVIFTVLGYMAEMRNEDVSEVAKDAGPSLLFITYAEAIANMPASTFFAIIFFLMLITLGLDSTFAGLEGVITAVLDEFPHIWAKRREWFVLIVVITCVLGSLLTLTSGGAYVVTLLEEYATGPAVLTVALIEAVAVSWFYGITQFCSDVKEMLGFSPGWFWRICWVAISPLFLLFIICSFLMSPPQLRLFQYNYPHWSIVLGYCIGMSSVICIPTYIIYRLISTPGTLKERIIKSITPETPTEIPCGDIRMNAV

- Specific binding [1]: 3.59 %ID/g
- Specific binding [5]: 5.24 %ID/g
- Specific binding [12]: 4.38 %ID/g
- Specific binding [13]: 5.3 %ID/g
- Specific binding [22]: 4.71 %ID/g
- Specific binding [23]: 4.02 %ID/g
- Specific binding [24]: 0.67 %ID/g
SMILES: CN(C)Cc1ccccc1Sc1ccc(CF)cc1N
- Uptake [2]: 0.11 %ID/g
- Uptake [3]: 0.59 %ID/g
- Uptake [4]: 0.73 %ID/g
- Uptake [6]: 0.65 %ID/g
- Uptake [7]: 0.72 %ID/g
- Uptake [8]: 0.7 %ID/g
- Uptake [9]: 0.74 %ID/g
- Uptake [10]: 0.87 %ID/g
- Uptake [11]: 0.11 %ID/g
- Uptake [14]: 0.13 %ID/g
- Uptake [15]: 0.08 %ID/g
- Uptake [16]: 0.58 %ID/g
- Uptake [17]: 0.17 %ID/g
- Uptake [18]: 0.76 %ID/g
- Uptake [19]: 0.18 %ID/g
- Uptake [20]: 0.17 %ID/g
- Uptake [21]: 0.13 %ID/g
